Measurements from ChEMBL document CHEMBL4028894, “Identification of a New Pyrazolo[1,5-a]quinazoline Ligand Highly Affine to γ-Aminobutyric Type A (GABAA) Receptor Subtype with Anxiolytic-Like and Antihyperalgesic Activity” (J Med Chem, 2017).

Experiments:
Bos taurus = species on record: Bos taurus; assay: Displacement of [3H]Ro15-1788 from GABAA receptor in bovine cerebral cortex membranes at 10 uM after 90 mins by liquid scintillation counting method relative to control; type: cell membranes; details: Membrane
In short: (§1)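 Bovine cerebral cortex membranes in 50 mM tris-citrate pH 7.4, with displacement of specific [3H]flumazenil binding. Single-point screen at 10 μM gives % inhibition. Where inhibition exceeds 80%, at least six concentrations tested and Ki derived by iterative curve fitting and the Cheng-Prusoff equation. Five experiments, each in triplicate; mean ± SEM.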

[1] = Displacement of [3H]Ro15-1788 from GABAA receptor in bovine cerebral cortex membranes after 90 mins by liquid scintillation counting method; type: cell membranes, Bos taurus, Membrane; in short: as §1
Mus musculus [2] = assay: Anticonvulsant activity in Swiss albino mouse assessed as protection against subcutaneous pentylenetetrazole-induced seizures at 10 mg/kg, po administered 30 mins followed by pentylenetetrazole challenge measured over 30 mins relative to control; type: functional
In short: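 Male Swiss albino mice (23-30 g), 6 per group. Test drug suspended in 1% carboxymethylcellulose, given orally 30 min before PTZ 90 mg/kg s.c. (saline). Clonic generalized convulsions recorded over 30 min. Result expressed as % protection versus vehicle-treated animals (0% protection).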

Mus musculus [3] = assay: Anxiolytic-like activity in Swiss albino mouse assessed as persistent time in light box at 10 mg/kg, po administered 30 mins prior to testing by light dark box test (131.9 +/- 6.5 secs); type: functional

Structure (SMILES)	inhibition (Bos taurus)	Ki [1]	Activity (Mus musculus [2])	Time (Mus musculus [3])
O=C(OCc1cccs1)c1cnn2c1ncc1ccccc12	> 80%	0.0132 µM	–	–
COc1ccc2cnc3c(C#N)cnn3c2c1	> 80%	0.378 µM	–	–
CN1C(=O)CN=C(c2ccccc2)c2cc(Cl)ccc21 [DIAZEPAM]	–	0.0123 µM	100%	165.6 s
O=C(OCc1ccccc1)c1cnn2c1ncc1ccccc12	> 80%	0.0259 µM	–	–
CCOC(=O)c1cnn2c1[nH]c(=O)c1ccc(OC)cc12	2%	–	–	–
COc1ccccc1COC(=O)c1cnn2c1ncc1ccccc12	> 80%	0.00316 µM	–	–
CCOC(=O)c1cnn2c1ncc1ccccc12	> 80%	0.529 to 0.835 µM	–	–
CCOC(=O)c1cnn2c1NCc1ccc(OC)cc1-2	> 80%	0.376 µM	–	–
COc1ccc2cnc3c(C(=O)OCc4cccs4)cnn3c2c1	> 80%	0.0167 µM	–	–
COc1ccc2c(c1)-n1ncc(C(=O)OCc3ccccc3)c1NC2	> 80%	0.034 µM	–	–
